Shown are actives, neighbours in structure and some others; about 4.5% of the full set was active somewhere.
APP 5'UTR act – activators of APP 5'UTR luciferase reporter, primary screen, SH-SY5Y cells | actives 1% (n = 190,000) | activation, % at 2 µM | SH-SY5Y APP 5'UTR luciferase reporter, luminescence; zero percent = DMSO vehicle wells;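 active = activation above a set limit, based on mean plus 3 SD of controls, cut at about 140% in these data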
PERK inh – block of dimerizer-induced PERK translation repression, primary screen, PERK inhibitor project, CHO PERK-DD cells, SEAP luminescence, HTS; CHO PERK-DD fusion, SEAP luminescence translation reporter; inhibition, % at 5.6 µM; actives 0.17% (n = 220,000); AID 1416, 2008;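 active = inhibition above the mean inhibition of all tested compounds plus 3 SD, set separately per screening campaign, cut at about 2.9% in these data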;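 also: PERK kinase domain activated by AP20187 dimerizer at 100 nM; 0% = DMSO with dimerizer and 100% = rapamycin at 8.4 µM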
Target sequence (Q9NZJ5 whole entry, looked up, the tested form may be a part): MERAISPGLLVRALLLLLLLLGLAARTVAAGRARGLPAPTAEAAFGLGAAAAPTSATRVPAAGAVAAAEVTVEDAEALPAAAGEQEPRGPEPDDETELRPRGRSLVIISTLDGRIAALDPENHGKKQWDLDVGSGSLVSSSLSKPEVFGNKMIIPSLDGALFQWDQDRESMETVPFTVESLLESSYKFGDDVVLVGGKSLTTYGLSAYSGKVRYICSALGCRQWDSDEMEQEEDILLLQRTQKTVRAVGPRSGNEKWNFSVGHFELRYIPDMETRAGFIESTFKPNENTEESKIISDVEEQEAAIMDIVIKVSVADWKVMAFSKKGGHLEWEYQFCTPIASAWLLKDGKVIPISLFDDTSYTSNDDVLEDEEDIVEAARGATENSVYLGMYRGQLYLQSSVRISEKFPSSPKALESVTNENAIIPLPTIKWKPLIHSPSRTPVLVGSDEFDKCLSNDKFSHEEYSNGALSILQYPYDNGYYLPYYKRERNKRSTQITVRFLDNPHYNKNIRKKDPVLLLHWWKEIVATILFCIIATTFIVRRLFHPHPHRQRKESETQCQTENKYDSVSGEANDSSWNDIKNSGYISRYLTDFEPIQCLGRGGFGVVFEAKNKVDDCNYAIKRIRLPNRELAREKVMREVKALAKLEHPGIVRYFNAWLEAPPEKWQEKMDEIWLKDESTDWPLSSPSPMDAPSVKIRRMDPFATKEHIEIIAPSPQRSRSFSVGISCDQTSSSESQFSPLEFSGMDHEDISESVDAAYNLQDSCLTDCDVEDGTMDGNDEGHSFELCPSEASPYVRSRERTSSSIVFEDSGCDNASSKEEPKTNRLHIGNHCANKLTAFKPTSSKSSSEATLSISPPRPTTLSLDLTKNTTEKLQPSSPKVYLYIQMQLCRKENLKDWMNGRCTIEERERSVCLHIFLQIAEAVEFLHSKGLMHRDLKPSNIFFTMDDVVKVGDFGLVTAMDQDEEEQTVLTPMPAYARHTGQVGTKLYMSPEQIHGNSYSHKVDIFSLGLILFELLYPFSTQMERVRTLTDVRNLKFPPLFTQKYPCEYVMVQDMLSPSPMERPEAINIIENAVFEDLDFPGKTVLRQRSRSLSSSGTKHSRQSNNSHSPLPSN
Mdm2 ligase inh – MDM2-luciferase reporter signal enhancers, primary screen, MDM2 E3 ligase inhibitor project, cell-based, luminescence, 1536-well | AID 1230, 2008 | actives 0.11% (n = 210,000) | cell-based MDM2 ubiquitination luciferase reporter, 2 h; 0 = plate control, 100 = twice control, blank-subtracted | signal enhancement, % at 5 µM | E3 ubiquitin-protein ligase Mdm2 (Homo sapiens), Q00987;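 active = signal enhancement of 30% or more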;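 also: luminescence tracks abundance of the self-degrading MDM2-luciferase fusion protein; higher signal means inhibition of MDM2 E3 ligase activity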
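Buffer or medium: Cells held in DMEM | Assay system: Stable mammalian line carrying autodegrading MDM2–luciferase fusion reporter | Quantity: 2000 cells/well | Times: 4 h settle plus 2 h compound, 37 °C | Doses: One concentration, 5 µM, with 0.2% DMSO | Technique: Luminescence with SteadyLite reagent, 15 min at room temperature | Benchmarks: Plate controls and plate blanks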
NF-kB expr up – activators of NF-kB expression in neurons, primary screen, cell-based, HTS. AID 1239, 2008. human neuronal cells, NF-kB reporter expression; hits give high values. fold change at 12.5 µM. actives 1.6% (n = 190,000); in the data active = fold change above about 3.3
STAT1 act – STAT1 signaling activators, primary screen, cell-based, HTS, luciferase reporter; NIH 3T3 STAT1-luciferase reporter, IFN-gamma, luminescence; 100% = IFN-gamma alone, no compound; activation (% of control), % at 5.5 µM; actives 2.6% (n = 200,000);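 active = activation above the screen-wide mean activation plus 3 SD, cut at about 130% in these data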;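 also: raw ratio to IFN-gamma control signal so 100% means no change and 0% no light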
AHR act – AHR activators, primary screen, cell-based, luminescence, luciferase reporter, human. Aryl hydrocarbon receptor (Homo sapiens), P35869. AHR-responsive luciferase reporter cells. activation, % at 5 µM. actives 2.5% (n = 320,000); in the data active = activation above about 47%;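 also: 0% = vehicle wells and 100% = reference agonist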
Active calls of the source: *; nt = no result shown.

SMILES | APP 5'UTR act | PERK inh | Mdm2 ligase inh | NF-kB expr up | STAT1 act | AHR act
COc1ccc(-c2nc(C)c(C(C)=O)n2O)cc1 | 10 | 1 | 30* | 1.3 | 113 | 18
CC(=O)Nc1ccc(NC(=O)Cn2nc(C(=O)Nc3ccc(C)cc3)ccc2=O)cc1 | nt | nt | nt | nt | nt | 3
O=C(Nc1nc(-c2ccccn2)cs1)c1ccc(Br)s1 | -25 | -2 | 45* | 1.8 | 103 | -4
N#Cc1ccccc1NC(=O)C1CC(=O)N(c2ccc3c4c(cccc24)CC3)C1 (stereo unspecified) | 12 | -1 | -11 | 0.8 | 98 | 3
COc1ccc(NC(=O)c2oc3ccccc3c2NC(=O)C2CC2)cc1OC | nt | nt | nt | nt | nt | 12
CC[n+]1c(/C=C/Nc2ccccc2)oc2ccccc21 | -13 | 0 | -1 | 0.59 | 92 | 109*
CCOc1ccccc1NC(=O)c1oc2ccccc2c1NC(=O)C1CCCO1 (stereo unspecified) | 3 | 0 | -8 | nt | 115 | 49*
Cc1ccc(-c2nc(-c3cccnc3)no2)c(C)c1 | 144* | 0 | -26 | 4.8* | 147* | 47
C/C(CC(=O)Nc1cc(Cl)ccc1C)=N\NC(N)=O | nt | 1 | -12 | nt | nt | 3
c1ccc(-c2csc(Nc3cccnc3)n2)nc1 | 20 | 0 | -35 | 1.4 | 127 | 20
CCSc1ccccc1-c1nc(-c2ccncc2)no1 | nt | nt | nt | nt | nt | 65*
COc1cccc(OCc2nc3ncc(Br)cc3[nH]2)c1 | 2 | 0 | -12 | 1.5 | 120 | 19
O=C(NCCS(=O)(=O)N1CCN(c2cccc(Cl)c2)CC1)c1cc(=O)c2ccccc2o1 | nt | nt | nt | nt | nt | 2
CCCCn1nc(NC(=O)c2cccs2)c2cc3ccccc3nc21 | 11 | 0 | -18 | 0.75 | 99 | 20
Cn1nc2sc3ccccc3n2c(=O)c1=O | nt | 2 | -1 | nt | nt | 4
CC(=O)Nc1c(C(=O)C2CC2)oc2ccccc12 | -4 | 2 | -5 | 1 | 101 | 4
Cc1ccc(-n2nc(C)c3c2OC(N)=C(C#N)C3c2ccccc2F)cc1 (stereo unspecified) | -47 | 0 | -9 | 1 | 84 | 66*
Nc1nc2ccccc2n1/N=C/c1ccc2c(c1)OCO2 | nt | 0 | -19 | nt | nt | 15
Cc1ccccc1Nc1ncnc2c1cnn2-c1ccccc1 | 23 | 0 | -15 | 2.6 | 130* | -5
COc1ccc(CCNC(=O)COC(=O)c2cnc(C)cn2)cc1OC | 21 | 1 | 31* | 2.3 | 105 | 2
Nc1cccc(-c2nc3cc(S(=O)(=O)c4ccc5oc(-c6cccc(N)c6)nc5c4)ccc3o2)c1 | -17 | 1 | -36 | 1 | 106 | 15
CCOC(=O)Cc1csc(NC(=S)NC(=O)C(C)(C)C)n1 | -2 | 0 | -3 | 1.3 | 92 | -2
O=c1ccc(C(F)(F)F)cn1Cc1cc(=O)n2cc(Br)ccc2n1 | 27 | 0 | 5 | 1.1 | 98 | -3
CC(=O)c1ccc(NC(=O)C2CCCN2S(=O)(=O)c2ccc(F)cc2)cc1 (stereo unspecified) | 0 | 1 | -1 | 1.1 | 100 | -1
Fc1ccccc1/C=N/NC(=S)Nc1ccc(Cl)cc1Cl | -94 | 1 | -2 | 1.2 | 94 | 77*
SMILES | APP 5'UTR act | PERK inh | Mdm2 ligase inh | NF-kB expr up | STAT1 act | AHR act
O=C1c2ccccc2S(=O)(=O)N1CC1CC(c2ccc(Cl)cc2)=NO1 (stereo unspecified) | 100 | 0 | -44 | 1.4 | 139* | 49*
O=C(Nc1ccc2c(c1)OCO2)c1cccc(S(=O)(=O)N2CCCC2)c1 | 3 | 0 | -6 | 1 | 98 | 107*
S=C(Nc1ccc(N2CCOCC2)cc1)Nc1ccc2snnc2c1 | 28 | 1 | -14 | 1.2 | 92 | 55*
COc1ccc2c(c1)CCC(C)N2C(=O)C(=O)c1c[nH]c2ccccc12 (stereo unspecified) | nt | -1 | -5 | nt | nt | 1
Nc1ccccc1SCc1c(Cl)cccc1Cl | nt | 1 | -6 | nt | nt | 50*
COc1ccc(/C=C/C(=O)N2CCN(S(=O)(=O)/C=C/c3ccccc3)CC2)cc1OC | -1 | -1 | nt | 1.1 | 98 | -2
